Measurements published in PMC2901992 (Bioorganic & medicinal chemistry letters, 2010).
Where two headings read alike, the source gives them in different places.

Tests used:
panel of 442 kinases [1] = conditions: cited from earlier work
Bcr-Abl (T315I) = Bcr-Abl (T315I) (Homo sapiens, UniProt P00519+P11274, T315I); assay: Cellular antiproliferative activity on mutant Bcr-Abl-T315I-Ba/F3; assay type: cell-based; conditions: for Fold improvement relative to 3 against T315I mutant Bcr-Abl: relative to compound 3; for EC50: read-out: EC50 against T315I mutant
Summary of the method: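 Ba/F3 cells transformed with wild-type or T315I Bcr-Abl were tested for antiproliferative activity, with parental Ba/F3 cells tested alongside. The value is an EC50 from the cellular assay.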

Bcr-Abl (wt) = Bcr-Abl (wt) (Homo sapiens, UniProt P00519+P11274); assay: Cellular antiproliferative activity on wtBcr-Abl-Ba/F3; assay type: cell-based; conditions: for Selectivity for Bcr-Abl dependent cellular growth: versus parental Ba/F3 cytotoxicity
panel of 442 kinases [2] = assay: KINOMEscan kinase selectivity profiling; assay type: binding; conditions: 10 μM
[3] = carbonyl group at the 6-position

## CCN1CCN(Cc2ccc(NC(=O)c3cccc(-c4ccc5nc(NC(=O)C6CC6)sc5n4)c3)cc2C(F)(F)F)CC1 [HG-7-85-01]
Panel of 442 kinases [1]
  Selectivity score S10: 0.056

## CCN1CCN(Cc2ccc(NC(=O)c3ccc(C)c(C#Cc4ccc(NC(=O)C5CC5)nc4)c3)cc2C(F)(F)F)CC1 [Compound 5]
Bcr-Abl (T315I)
  Fold improvement relative to 3 against T315I mutant Bcr-Abl: ~8 fold

## CCN1CCN(Cc2ccc(NC(=O)c3ccc(C)c(C#Cc4ccc(C(=O)NC)nc4)c3)cc2C(F)(F)F)CC1 [Compound 6]
Bcr-Abl (T315I); [3]
  Fold less potent EC50 against T315I Bcr-Abl: 6 fold
Bcr-Abl (wt); [3]
  Fold less potent EC50 against wild-type Bcr-Abl: 6 fold

## CCN1CCN(Cc2ccc(NC(=O)c3ccc(C)c(C#Cc4ccc(NC(C)=O)nc4)c3)cc2C(F)(F)F)CC1 [Compound 4]
Bcr-Abl (T315I)
  Fold improvement relative to 3 against T315I mutant Bcr-Abl: ~8 fold

## CCN1CCN(Cc2ccc(NC(=O)c3ccc(C)c(C#Cc4cnc5[nH]ccc5c4)c3)cc2C(F)(F)F)CC1 [Compound 12]
Panel of 442 kinases [2]; panel of 442 kinases
  Number of kinases with ambit score of less than 10% of the DMSO control: 203 kinases
Panel of 442 kinases [2]; hits: ABL, ARG, BLK, PITSLRE, CRIK, FMS/CSFR, DDR1, EphA8, FGFR4, HPK1, JNK2, KIT, LOK, LYN, GCK, MUSK, MYO3B, p38α, p38β, PDGFRα, PDGFRβ, RET, RIPK1, SRC, TAO1, TAO2, TAO3, TIE2
  Ambit score of kinase hits (% of the DMSO control): < 0.1%
Bcr-Abl (T315I)
  EC50: < 100 nM
Bcr-Abl (wt)
  Selectivity for Bcr-Abl dependent cellular growth: up to 1000 fold

## CCN1CCN(Cc2ccc(NC(=O)c3ccc(C)c(C#Cc4cnc5[nH]cnc5c4)c3)cc2C(F)(F)F)CC1 [Compound 14]
Bcr-Abl (T315I)
  EC50: < 100 nM

## CCN1CCN(Cc2ccc(NC(=O)c3ccc(C)c(C#Cc4cccnc4)c3)cc2C(F)(F)F)CC1 [Compound 3]
Panel of 442 kinases [2]; panel of 442 kinases
  Number of kinases with ambit score of less than 10% of the DMSO control: 193 kinases
  Selectivity score S10: 0.427
Bcr-Abl (wt)
  Selectivity for Bcr-Abl dependent cellular growth: up to 1000 fold
